From the EternaBench riboswitch data

Tested on: MS2 coat protein
Experiment: apparent Kd, MS2 coat protein; higher = weaker binding; RNA-MaP array; FMN 200 µM where present
How it was run: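 Stalled E. coli RNA polymerase transcribed the designs on Illumina sequencing-chip clusters. SNAP-549-labelled MS2 coat protein was titrated from 0.7 or 1.5 nM, doubling to 3 µM, without and then with constant ligand, in 100 mM Tris-HCl pH 7.5, 80 mM KCl, 4 mM MgCl2, BSA, DTT, yeast tRNA and Tween-20. Per-cluster binding curves were fitted to green signal normalised to red-channel RNA signal and control-cluster median Fmax. The apparent Kd is the median of the filtered fits.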

[1] = designed as: ON switch for flavin mononucleotide, no ligand
[2] = ligand present: flavin mononucleotide, designed as: ON switch for flavin mononucleotide
[3] = designed as: OFF switch for flavin mononucleotide, no ligand
[4] = ligand present: flavin mononucleotide, designed as: OFF switch for flavin mononucleotide

GGUGCAUGUGAGAAGGCGAUCAUGAAACAUGAUCGAGGAUAUCAUGUAAACAUGAGGAUCACCCAUGUAUGGGAAAAGUGCACC
apparent Kd [1]: 0.0979 µM | apparent Kd [2]: 0.0101 µM

GUACUGUAGUGAGGAUAUACGAGUUCGAUAGAACGGCGAUCCAUAUAUACAUGAGGAUCACCCAUGUAGAAGGCACUUCAGUAC
apparent Kd [3]: 0.00769 µM | apparent Kd [4]: 0.1 µM

UGGUACUAGGGAGGAUAUGGGAAGAUACAUGAGGAUCACCCAUGUUUGAGAAUGCCGAGAGGCAACUAGAAGGCCCUAGUACCU
apparent Kd [1]: 0.43 µM | apparent Kd [2]: 0.0181 µM

UGUUGUAUUACAGGAUAUCUAGAAUUUUUAUUUAGAGAAGGGUAUUCACAUGAGGAUCACCCAUGUAUAUACGAGGAAGUUGUG
apparent Kd [1]: 0.0337 µM | apparent Kd [2]: 0.0338 µM

UAGUAUAAGGGCAUUAAACAUGAGGAUCACCCAUGUACGUUAGAGGAUAUGCAUUACAGUUGAAAGUAGAAGGUUAGAGAAGGG
apparent Kd [3]: 0.0456 µM | apparent Kd [4]: 0.0501 µM

UUACUAUUACAGAAGGCUAAAUAAUAUAUAAAUGGAGGAUAUGUAACAUGAGGAUCACCCAUGUUUCACCCACAUGAGGAUCAC
apparent Kd [3]: 0.00845 µM | apparent Kd [4]: 0.0238 µM

AAGAAGUGAGGAUAUACAUGAGGAUCACCCAUGUAAAGAAGAAGAGGAGAGAAUAAAGGUAGAAGGCACAAGAA
apparent Kd [3]: 0.0458 µM | apparent Kd [4]: 0.046 µM

CCGGGAAUAUUAAAUACCUCAACAUGAGGAUCACCCAUGUUGCAGGAUAUCAAUGAGUUGGAAAAUGAGAAGGGCAGCGGGAGA
apparent Kd [3]: 0.00581 µM | apparent Kd [4]: 0.00734 µM

GCUGCAUAGGCAGGAUAUGCAAAAGCAGAUGCAAAGCAUUUGUAAAACACAUGAGGAUCACCCAUGUAGAAGGGCCUGUGCAGU
apparent Kd [3]: 0.0218 µM | apparent Kd [4]: 0.0215 µM

AAAAAACAUGAGGAUCACCCAUGUUAGGAUAUCGUGCAGAAAAAAAAAAAAAACUGCACGAGAAGGAACAAGGA
apparent Kd [3]: 0.0745 µM | apparent Kd [4]: 0.0988 µM

GUAGAACAUGAGGAUCACCCAUGUGAUUACGAUGUAGGAUAUGGGCAUGAGAAGUCAUUUCUAGAAGGGCAGAUAA
apparent Kd [1]: 0.141 µM | apparent Kd [2]: 0.154 µM

AAAAAACAUGAGGAUCACCCAUGUGAGGAUAUCACUAGUCAGUCCUCGGAGUGAGUUCUGAGAAGGCACAUAAA
apparent Kd [3]: 0.118 µM | apparent Kd [4]: 0.106 µM

CCAUGGCUGUGAGGAUAUGUCUGACAAAGUCAGACAGAAGGCACAUGAGGAUCACCCAUGUGAAAACACCAACAAAAGCCAUGG
apparent Kd [3]: 0.00593 µM | apparent Kd [4]: 0.0069 µM

GCGCUGCGAGGAUAUACAUGAGGAUCACCCAUGUGUCGGCAGCCAUGCUAGUACAAAUGUAGAAGGCGCGUAAA
apparent Kd [3]: 0.0168 µM | apparent Kd [4]: 0.0178 µM

GCACCUGCGUAGAAGGUACUAUAUAAUGCAGUGUAAGGAUAUACAUACAUGAGGAUCACCCAUGUAAAUGGAAUUUGCAGGUGC
apparent Kd [1]: 0.0122 µM | apparent Kd [2]: 0.0103 µM

GGUGGCGUGAUAACGCUAGAUAUAACAUGAGGAUCACCCAUGUAGGAUAUCCUGCCGAGAGGGCGGGAGAAGGACAACCAAUGG
apparent Kd [3]: 0.0419 µM | apparent Kd [4]: 0.0418 µM

CGUAGUUGGUAAGGAUAUCCUACACUAUUCUGACCCGUGCAAGCUACAUGAGGAUCACCCAUGUGGGAGAAGGUGCGUCAACGU
apparent Kd [3]: 0.0108 µM | apparent Kd [4]: 0.0109 µM

UAAUUGUGAGGAUAUUCGUAGUUCACGGAGACGUGAAUUACGGAGAAGGCACAUGAGGAUCACCCAUGUUCCUU
apparent Kd [3]: 0.0178 µM | apparent Kd [4]: 0.0848 µM

GGAUAGGACAGAGGAUAUACGUUCUAGAGAUACUAGCAAAAUUUCCUCACAUGAGGAUCACCCAUGUAGAAGGCUGUCCUAUCG
apparent Kd [3]: 0.0151 µM | apparent Kd [4]: 0.282 µM

UCACGGGAUUGAGGAUAUAUAUUAAUUUUUACAAUAGAAGGCAAAUUGUUAGUUUUUUCACUUUACAUGAGGAUCACCCAUGUU
apparent Kd [3]: 0.0262 µM | apparent Kd [4]: 0.024 µM

AUCAGCUCGUGAGGAUAUACGUCACUGCGUCAGCAGUGUGGUAAGAUCACAUGAGGAUCACCCAUGUAGAAGGGACGAGCUGAU
apparent Kd [3]: 0.0156 µM | apparent Kd [4]: 0.0459 µM

UUUUAACAUGAGGAUCACCCAUGUGAGGAUAUCGAAAUUUAUAUUAAUAUUUAUUAUUCGAGAAGGCACAUUUU
apparent Kd [3]: 0.152 µM | apparent Kd [4]: 0.167 µM

GCGAUUUUGUAGAAGGUACGUGAUUAGACAAAGUAAGGAUAUACUGACAUGAGGAUCACCCAUGUAUUAAUAGUUAACAGUCGC
apparent Kd [1]: 0.0254 µM | apparent Kd [2]: 0.0149 µM

UUAGGACAAGCAGGAUAUGUAACAUGAGGAUCACCCAUGUUGAGACUUUGGCACUCCUACAUGCAGCAGAAGGGCUUCAAACCU
apparent Kd [3]: 0.0297 µM | apparent Kd [4]: 0.0664 µM

AUGGACGUCGUAGGAUAUGUAGGAUUCUCGUACAUGAGGAUCACCCAUGUUGACGUCGAGGACGGACAGAAGGGCGGUGUCUAU
apparent Kd [1]: 0.0646 µM | apparent Kd [2]: 0.00938 µM

GUGUUACAUGAGGAUCACCCAUGUGAGGAUAUCAUGCUUCGUAGUAAACUACGAAGUGUGAGAAGGCACAUGAC
apparent Kd [3]: 0.265 µM | apparent Kd [4]: 0.806 µM

CUAGUAUAUCAGGAUAUGAUUUUGUGUAGUUGGUCAGAAGGGAUGACAUGAGGAUCACCCAUGUUAAGGAGUGA
apparent Kd [3]: 0.122 µM | apparent Kd [4]: 0.146 µM

CACGAUCAUGUAGGAUAUAUACUGGAAUACAGUAUAGAAGGACAUGAGGAUCACCCAUGUUAAGUGCCUCCAAGUAAGAUCGUG
apparent Kd [3]: 0.017 µM | apparent Kd [4]: 0.023 µM

AGUAAAGGCCUGAGGUGUCCGAACAUGAGGAUCACCCAUGUAGAGGAUAUAGGUGGAAGUGACUCCUAGAAGGCUACGUGUCAU
apparent Kd [3]: 0.00618 µM | apparent Kd [4]: 0.00818 µM

CCAUACAUGAGGAUCACCCAUGACAUGAGGAUCACCCAUGUGCAGGAUAUACGUGAUAUAAUAUAGUAGAAGGGCAGACCAAAA
apparent Kd [3]: 0.0757 µM | apparent Kd [4]: 0.0852 µM

GGAUCGAUGUAGAAGGCUGUCCUAAAAUAGGACAGAGGAUAUACAUGAGGAUCACCCAUGUACUCCUUUAAAAUGAUCCAAAUA
apparent Kd [3]: 0.00553 µM | apparent Kd [4]: 0.0103 µM

AUAAAUAAGCAAGGAUAUUGUUUAAAUAAAUAACAAGAAGGUGCAGUUAAUUUCUCAAAACAUGAGGAUCACCCAUGUAUUUAA
apparent Kd [1]: 0.0424 µM | apparent Kd [2]: 0.0218 µM

GCCUAAAGUGAGGAUAUCUAGCGCGUAAAGGCAGGAGAAGGUGCAACAUGAGGAUCACCCAUGUAGGCUGUCUA
apparent Kd [3]: 0.0195 µM | apparent Kd [4]: 0.02 µM

AAAUUUAACGAAGGAUAUGGUUACAUGAGGAUCACCCAUGUAUAUUUUGUGAUCUUGUUUAAGUUCCAGAAGGUCGUAUACAUA
apparent Kd [3]: 0.0741 µM | apparent Kd [4]: 0.294 µM

AACGCGUCAGGAUAUAGCGAAACUUAGGUAGUACAACCAUACUAGAAGGGACAUGAGGAUCACCCAUGUGGGUA
apparent Kd [3]: 0.209 µM | apparent Kd [4]: 0.104 µM

CGGUACUAGGGAGGAUAUGGGAAGAUACAUGAGGAUCACCCAUGUUUAAGAAUGCCGAGAGGCAACUAGAAGGCCCUAGUACCU
apparent Kd [1]: 0.353 µM | apparent Kd [2]: 0.0207 µM

GGUGCCAUGUAGAAGGCAGAUCUGAUUCAGAUCUGAGGAUAUACAUGAGGAUCACCCAUGUAAGGGCACCGCACGAGAGUGCAA
apparent Kd [3]: 0.00656 µM | apparent Kd [4]: 0.0102 µM

CCGUAGGGAGGAUAUCCAAUAUAUGACAUGAGGAUCACCCAUGUUUCCACUCGUACCUCCGGAGAAGGCCCAUCCC
apparent Kd [3]: 0.0249 µM | apparent Kd [4]: 0.0223 µM

ACCUCACAUGAGGAUCACCCAUGUUAGGAUAUCUCGGUGCCCUGCAGGCAGUGGCACCAGAGAAGGAACGUGCA
apparent Kd [3]: 0.0192 µM | apparent Kd [4]: 0.0242 µM

AGCAUGUGAGGAUAUGCGGACUCCAGUAAAUCUGAAGUCCAGUAGAAGGCACAUGAGGAUCACCCAUGUGAUAA
apparent Kd [3]: 0.0929 µM | apparent Kd [4]: 0.112 µM

GCCUCACAUGAGGAUCACCCAUGUCAGGAUAUAGGAGGCAGUAGAUAUCCUACCGCCGCUAGAAGGGACUGGCA
apparent Kd [3]: 0.0491 µM | apparent Kd [4]: 0.131 µM

CCUGCACAUGAGGAUCACCCAUGUCAGGAUAUCUCGCCGUGUGGAGCAACACGGUAUAAGAGAAGGGACACGGG
apparent Kd [3]: 0.0287 µM | apparent Kd [4]: 0.0257 µM

ACAAAUGGAGGAUAUACAUGAGGAUCACCCAUGUUUAUCCUACAUGUGUGAUAAUAAUGUAGAAGGCCAUUUGA
apparent Kd [3]: 0.0197 µM | apparent Kd [4]: 0.0132 µM

GUCGGAAACGACAAAAGUAUGGAUCCAGAAGGCAUGAAACAUGAGGAUCACCCAUGUCUAAGACAUGAGGAUAUGGAUCCAUAC
apparent Kd [1]: 0.00711 µM | apparent Kd [2]: 0.00378 µM

CUAAUGUGAGGAUAUGGUGUUGAUCGCAGGAAGGAGAUGCUCCAGAAGGCACAUGAGGAUCACCCAUGUAGUGA
apparent Kd [3]: 0.0705 µM | apparent Kd [4]: 0.0367 µM

AGCGGAGACAUGAGGAUCACCCAUGUCAGUGCCGGCGAUACCAGAAGGCCCGGCGGGCCUCGGCGGGAGGAUAUGGGUUCAACA
apparent Kd [1]: 0.0518 µM | apparent Kd [2]: 0.0149 µM

GAAAACAGAGGAUAUACAAAAUUGACACGAAAGGUGCAAAAACAUGAGGAUCACCCAUGUAGAAGGCUGAAGAA
apparent Kd [3]: 0.0248 µM | apparent Kd [4]: 0.022 µM

AAGUCAGCAGGAUAUGCGAUGGUGUACUAGGUAGUUUGCCCACAUGAGGAUCACCCAUGUAGAAGGGCUGGCUA
apparent Kd [3]: 0.0147 µM | apparent Kd [4]: 0.0215 µM

AUCAAUCACAUAGGAUAUAGAAUAUUAUAUUUUUACAUGAGGAUCACCCAUGUUUUAUUGGGAUUCUAGAAGGAUGAGUUAUUA
apparent Kd [1]: 0.13 µM | apparent Kd [2]: 0.118 µM

AAUUAAUUGUAGAAGGUACUUAAUUAUGUUAUGUAAGGAUAUACGUAAUUAUUACGUCUUGUAUGACAUGAGGAUCACCCAUGU
apparent Kd [1]: 0.0129 µM | apparent Kd [2]: 0.011 µM

AAAGACAGAGGAUAUGCACGCCGACCCGGGCGGGAAGUCGGACAUGAGGAUCACCCAUGUAGAAGGCUGAGAAA
apparent Kd [3]: 0.0113 µM | apparent Kd [4]: 0.0148 µM

AUAGAGAUAGCGAUAUGAUCGAGAGAUCAUGUCGCUAAGAUUAGAAGGACAUGAGGAUCACCCAUGUAGGAUAUGGGAGUAGAA
apparent Kd [1]: 0.127 µM | apparent Kd [2]: 0.0498 µM

GGCCGAAUGGUCUAGGUGCACUUACAUGAGGAUCACCCAUGUCAGGAUAUCUUACGGGUCUCGUAAGAGAAGGGACAUCGCUAU
apparent Kd [3]: 0.0522 µM | apparent Kd [4]: 0.215 µM

UGCAUGCUAGGAUAUACGGGACAUUAGGGUUCGUCGUAUGGACAUGAGGAUCACCCAUGUAGAAGGAGCGUGCU
apparent Kd [3]: 0.0186 µM | apparent Kd [4]: 0.0445 µM

CUCAGCAAGGAAGGAUAUGGGUUUUCGCACAUGAGGAUCACCCAUGUCGCAGUCCCUACGGGAUCCCAGAAGGUCUAUGCGUGG
apparent Kd [1]: 0.26 µM | apparent Kd [2]: 0.0163 µM
